# Laboratory results: ChEMBL document CHEMBL3616416, “Imidazolidine-4-one derivatives in the search for novel chemosensitizers of Staphylococcus aureus MRSA: synthesis, biological evaluation and molecular modeling studies” (Eur J Med Chem, 2015)
# Calls of active or inactive are those of the source. The rule behind the calls is not given here.
# Legend:
# [1] = biological target: T1, Methicillin resistance mecR1 protein (Staphylococcus aureus) (UniProt P0A0B1); assay: Inhibition of MecR1 in methicillin-resistant Staphylococcus aureus HEMSA assessed as reduction in cloxacillin MIC at 0.0039 mM incubated for 20 hrs by serial dilution broth microplate method
# T1 sequence (whole entry): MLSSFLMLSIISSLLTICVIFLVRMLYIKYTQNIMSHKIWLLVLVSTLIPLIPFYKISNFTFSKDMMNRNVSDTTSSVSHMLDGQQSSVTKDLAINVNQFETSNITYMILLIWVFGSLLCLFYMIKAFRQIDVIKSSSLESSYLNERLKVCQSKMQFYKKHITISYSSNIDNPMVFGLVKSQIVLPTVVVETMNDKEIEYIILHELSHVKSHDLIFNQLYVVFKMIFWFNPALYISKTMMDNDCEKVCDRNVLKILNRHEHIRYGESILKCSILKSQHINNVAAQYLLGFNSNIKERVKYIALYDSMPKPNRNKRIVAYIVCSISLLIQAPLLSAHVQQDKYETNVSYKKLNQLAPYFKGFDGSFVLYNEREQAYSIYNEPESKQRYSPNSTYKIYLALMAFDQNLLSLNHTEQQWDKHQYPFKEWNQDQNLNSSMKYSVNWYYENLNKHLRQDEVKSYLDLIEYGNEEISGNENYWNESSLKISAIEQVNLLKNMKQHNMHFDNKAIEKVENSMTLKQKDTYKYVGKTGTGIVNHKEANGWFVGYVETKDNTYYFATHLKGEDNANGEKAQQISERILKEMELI
# Summary of the method: (§1)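 Chemosensitization in MRSA HEMSA 5 measured by CLSI broth microdilution in Mueller-Hinton broth. Serial two-fold dilutions of antibiotic (oxacillin, cloxacillin, ampicillin/sulbactam 2:1, ciprofloxacin or neomycin) combined with compound at fixed concentration not exceeding ¼ of its own MIC. Inoculum OD 0.5 diluted 1:100. Read after 20 h at 37 °C. Result given as fold reduction of antibiotic MIC.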
# [2] = biological target: T1, Methicillin resistance mecR1 protein (Staphylococcus aureus); assay: Inhibition of MecR1 in methicillin-resistant Staphylococcus aureus HEMSA assessed as reduction in ciprofloxacin MIC at 0.0039 mM incubated for 20 hrs by serial dilution broth microplate method; summary of the method: as §1
# Staphylococcus aureus [3] = assay: Potentiation of […] antibacterial activity against Staphylococcus aureus ATCC 25923 assessed as reduction in cloxacillin MIC incubated for 20 hrs by serial dilution broth microplate method; type: functional, organism-based
# Staphylococcus aureus [4] = assay: Potentiation of […] antibacterial activity against Staphylococcus aureus ATCC 25923 assessed as reduction in ampicillin and sulbactam MIC MIC incubated for 20 hrs by serial dilution broth microplate method; type: functional, organism-based
# Staphylococcus aureus [5] = assay: Antimicrobial activity against Staphylococcus aureus ATCC 25923 incubated for 20 hrs by serial dilution broth microplate method; type: functional; details: ATCC 25923, 20 h
# Summary of the method: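 Broth dilution per CLSI in Mueller-Hinton broth, serial two-fold dilutions; compounds alone against reference strain, inoculum from suspension at OD 0.5 diluted 1:100; read after 20 h at 37 °C. MIC taken as lowest concentration inhibiting growth.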
# [6] = biological target: T1, Methicillin resistance mecR1 protein (Staphylococcus aureus); assay: Inhibition of MecR1 in methicillin-resistant Staphylococcus aureus HEMSA assessed as reduction in neomycin MIC at 0.0039 mM incubated for 20 hrs by serial dilution broth microplate method; summary of the method: as §1
# Staphylococcus aureus [7] = assay: Potentiation of ciprofloxacin -induced antibacterial activity against Staphylococcus aureus ATCC 25923 assessed as reduction in […] MIC incubated for 20 hrs by serial dilution broth microplate method; type: functional, organism-based
# Staphylococcus aureus [8] = assay: Resistance index, ratio of MIC for methicillin-resistant Staphylococcus aureus HEMSA to MIC for Staphylococcus aureus ATCC 25923; type: functional
# [9] = biological target: T1, Methicillin resistance mecR1 protein (Staphylococcus aureus); assay: Inhibition of MecR1 in methicillin-resistant Staphylococcus aureus HEMSA assessed as reduction in ampicillin and sulbactam MIC at 0.0039 mM incubated for 20 hrs by serial dilution broth microplate method; summary of the method: as §1
# Staphylococcus aureus [10] = assay: Potentiation of neomycin-induced antibacterial activity against Staphylococcus aureus ATCC 25923 assessed as reduction in […] MIC incubated for 20 hrs by serial dilution broth microplate method; type: functional, organism-based
# [11] = biological target: T1, Methicillin resistance mecR1 protein (Staphylococcus aureus); assay: Inhibition of MecR1 in methicillin-resistant Staphylococcus aureus HEMSA assessed as reduction in oxacillin A MIC at 0.0039 mM incubated for 20 hrs by serial dilution broth microplate method; summary of the method: as §1
# Staphylococcus aureus [12] = assay: Antimicrobial activity against methicillin-resistant Staphylococcus aureus HEMSA incubated for 20 hrs by serial dilution broth microplate method; type: functional
# Summary of the method: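 Broth microdilution MIC per CLSI in Mueller-Hinton broth against clinical isolate MRSA HEMSA 5. Bacterial suspension adjusted to OD 0.5, diluted 1:100 and added to serial two-fold dilutions of test agent. Ampicillin/sulbactam used at 2:1 ratio. Growth read after 20 h at 37 °C.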
# Staphylococcus aureus [13] = assay: Potentiation of oxacillin-induced antibacterial activity against Staphylococcus aureus ATCC 25923 assessed as reduction in oxacillin MIC at 0.0005 mM incubated for 20 hrs by serial dilution broth microplate method; type: functional, organism-based
# Staphylococcus aureus [14] = assay: Potentiation of oxacillin-induced antibacterial activity against Staphylococcus aureus ATCC 25923 assessed as reduction in oxacillin MIC at 0.5 mM incubated for 20 hrs by serial dilution broth microplate method; type: functional, organism-based
# [15] = biological target: T1, Methicillin resistance mecR1 protein (Staphylococcus aureus); assay: Inhibition of MecR1 in methicillin-resistant Staphylococcus aureus HEMSA assessed as reduction in neomycin MIC at 0.5 mM incubated for 20 hrs by serial dilution broth microplate method; summary of the method: as §1
# [16] = biological target: T1, Methicillin resistance mecR1 protein (Staphylococcus aureus); assay: Inhibition of MecR1 in methicillin-resistant Staphylococcus aureus HEMSA assessed as reduction in ciprofloxacin MIC at 0.5 mM incubated for 20 hrs by serial dilution broth microplate method; summary of the method: as §1
# [17] = biological target: T1, Methicillin resistance mecR1 protein (Staphylococcus aureus); assay: Inhibition of MecR1 in methicillin-resistant Staphylococcus aureus HEMSA assessed as reduction in ampicillin and sulbactam MIC at 0.5 mM incubated for 20 hrs by serial dilution broth microplate method; summary of the method: as §1
# [18] = biological target: T1, Methicillin resistance mecR1 protein (Staphylococcus aureus); assay: Inhibition of MecR1 in methicillin-resistant Staphylococcus aureus HEMSA assessed as reduction in cloxacillin MIC at 0.5 mM incubated for 20 hrs by serial dilution broth microplate method; summary of the method: as §1
# [19] = biological target: T1, Methicillin resistance mecR1 protein (Staphylococcus aureus); assay: Inhibition of MecR1 in methicillin-resistant Staphylococcus aureus HEMSA assessed as reduction in oxacillin A MIC at 0.5 mM incubated for 20 hrs by serial dilution broth microplate method; summary of the method: as §1
# [20] = biological target: T1, Methicillin resistance mecR1 protein (Staphylococcus aureus); assay: Inhibition of MecR1 in methicillin-resistant Staphylococcus aureus HEMSA assessed as reduction in oxacillin A MIC at 0.25 mM incubated for 20 hrs by serial dilution broth microplate method; summary of the method: as §1
# [21] = biological target: T1, Methicillin resistance mecR1 protein (Staphylococcus aureus); assay: Inhibition of MecR1 in methicillin-resistant Staphylococcus aureus HEMSA assessed as reduction in ampicillin and sulbactam MIC at 0.25 mM incubated for 20 hrs by serial dilution broth microplate method; summary of the method: as §1
# [22] = biological target: T1, Methicillin resistance mecR1 protein (Staphylococcus aureus); assay: Inhibition of MecR1 in methicillin-resistant Staphylococcus aureus HEMSA assessed as reduction in neomycin MIC at 0.25 mM incubated for 20 hrs by serial dilution broth microplate method; summary of the method: as §1
# [23] = biological target: T1, Methicillin resistance mecR1 protein (Staphylococcus aureus); assay: Inhibition of MecR1 in methicillin-resistant Staphylococcus aureus HEMSA assessed as reduction in cloxacillin MIC at 0.25 mM incubated for 20 hrs by serial dilution broth microplate method; summary of the method: as §1
# [24] = biological target: T1, Methicillin resistance mecR1 protein (Staphylococcus aureus); assay: Inhibition of MecR1 in methicillin-resistant Staphylococcus aureus HEMSA assessed as reduction in ciprofloxacin MIC at 0.25 mM incubated for 20 hrs by serial dilution broth microplate method; summary of the method: as §1
# [25] = biological target: T1, Methicillin resistance mecR1 protein (Staphylococcus aureus); assay: Inhibition of MecR1 in methicillin-resistant Staphylococcus aureus HEMSA assessed as reduction in oxacillin A MIC at 0.125 mM incubated for 20 hrs by serial dilution broth microplate method; summary of the method: as §1
SMILES,Activity (Staphylococcus aureus [3]),Activity (Staphylococcus aureus [4]),MIC (Staphylococcus aureus [5]) [µM],Activity (Staphylococcus aureus [7]),Activity (Staphylococcus aureus [10]),MIC (Staphylococcus aureus [12]) [µM],Activity (Staphylococcus aureus [14]),also measured
O=C1NC(N2CCNCC2)=N/C1=C\c1cc2ccccc2c2ccccc12,inactive,inactive,1.9,inactive,inactive,15.6,–,fold change (FC) [1]: 2; inhibition [2]: inactive; inhibition [6]: inactive; Ratio (Staphylococcus aureus [8]): 8; inhibition [9]: inactive; inhibition [11]: inactive; Activity (Staphylococcus aureus [13]): inactive
O=C1NC(N2CCNCC2)=N/C1=C\c1cccs1,inactive,inactive,> 1000,inactive,inactive,> 1000,inactive,inhibition [15]: inactive; inhibition [16]: inactive; inhibition [17]: inactive; inhibition [18]: inactive; inhibition [19]: inactive
NC[C@@H]1O[C@H](O[C@H]2[C@@H](O)[C@H](O[C@@H]3[C@@H](O)[C@H](N)C[C@H](N)[C@H]3O[C@H]3O[C@H](CN)[C@@H](O)[C@H](O)[C@H]3N)O[C@@H]2CO)[C@H](N)[C@@H](O)[C@@H]1O [FRAMYCETIN],–,–,1,–,–,240,–,Ratio (Staphylococcus aureus [8]): 240
CC1(c2cccc3ccccc23)NC(=O)N(CCCCCN)C1=O (stereo not given),–,–,> 1000,–,–,1000,inactive,inhibition [20]: inactive
O=C1N/C(=C\c2ccc(Cl)cc2Cl)C(=O)N1CC(O)CN1CCNCC1 (stereo not given),–,–,> 1000,–,–,> 1000,inactive,inhibition [19]: inactive
CC1(c2cccc3ccccc23)NC(=O)N(CCCN)C1=O (stereo not given),inactive,inactive,> 1000,inactive,inactive,> 1000,inactive,inhibition [15]: inactive; inhibition [16]: inactive; inhibition [17]: inactive; inhibition [18]: inactive; inhibition [19]: inactive
O=C1NC(N2CCNCC2)=N/C1=C\c1ccsc1,inactive,inactive,> 1000,inactive,inactive,1000,inactive,inhibition [21]: inactive; inhibition [22]: inactive; inhibition [23]: inactive; inhibition [20]: inactive; inhibition [24]: inactive
O=C1NC(N2CCNCC2)=N/C1=C\c1ccc(Cl)cc1,–,–,> 1000,–,–,500,inactive,inhibition [25]: inactive
CC1(c2cccc3ccccc23)NC(=O)N(CCCCN)C1=O (stereo not given),–,–,> 1000,–,–,> 1000,inactive,inhibition [19]: inactive
O=C(O)c1cn(C2CC2)c2cc(N3CCNCC3)c(F)cc2c1=O [CIPROFLOXACIN],–,–,0.38,–,–,14,–,Ratio (Staphylococcus aureus [8]): 37
Cc1onc(-c2ccccc2)c1C(=O)N[C@@H]1C(=O)N2[C@@H]1SC(C)(C)[C@@H]2C(=O)O [OXACILLIN],–,–,0.47,–,–,710,–,Ratio (Staphylococcus aureus [8]): >1500
Cc1onc(-c2ccccc2Cl)c1C(=O)N[C@@H]1C(=O)N2[C@@H]1SC(C)(C)[C@@H]2C(=O)O [CLOXACILLIN],–,–,0.42,–,–,160,–,–
O=C1N/C(=C\c2ccc(Cl)cc2)C(=O)N1CC(O)CN1CCNCC1 (stereo not given),–,–,> 1000,–,–,1000,–,–
COc1ccc(/C=C2\NC(=O)N(CC(O)CNCCCN3CCN(C)CC3)C2=O)cc1 (stereo not given),inactive,inactive,> 1000,inactive,inactive,> 1000,inactive,inhibition [15]: inactive; fold change (FC) [16]: 2; fold change (FC) [17]: 2; fold change (FC) [18]: 8; fold change (FC) [19]: 2
